Measured values: publication PMC4142700 (The Prostate, 2010)
Where “and” joins values, the source holds several entries; their conditions need not be identical. Equal entries are not always repeated. Entries after “also recorded” stand apart in the source; their conditions may differ.

How the values were obtained:
p62 = p62 protein in peripheral blood mononuclear cells by Western blot; type: in vivo, patients; conditions: PBMCs, immunoblot, normalized to α-tubulin
Procedure, shortened: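 PBMCs were collected from six patients at baseline, 4 hr and 24 hr. Extracts were prepared in Laemmli buffer, resolved by SDS–PAGE and transferred to PVDF. Blots were probed for p62 and α-tubulin, then detected with HRP secondary antibody and ECL. Scanned bands were quantified by optical density, and p62 was normalized to α-tubulin.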

[1] = test system: castrate-resistant prostate cancer (CRPC); assay: Clinical outcome; type: in vivo, patients
Procedure, shortened: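 Oral 2DG, aqueous solution formulated at 100 mg/ml in water, given daily on days 1–14 of 21-day cycles. Dose cohorts were 30, 45 and 60 mg/kg. Each dose was given 1 hr before breakfast, followed by a ~50 ml water rinse of the dosing container. Patients with CRPC were followed for PSA and radiographic disease status across cycles.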

[2] = type: in vivo, patients
FDG uptake = assay: FDG-PET imaging at baseline and day 2: effect of 2DG on FDG uptake; type: in vivo, patients
Procedure, shortened: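 FDG-PET scans were taken at baseline, cycle 1 day 2 and cycle 2 day 15, with 2DG given orally on days 1–14 of 21-day cycles. FDG uptake was expressed as SUV at a selected tumor site divided by liver SUV, with liver serving as the control. Baseline and day 2 ratios were compared in nine patients.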

[3] = Pharmacokinetics of 2DG in plasma; type: in vivo, patients
Procedure, shortened: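 Blood samples (5 ml each) were drawn predose, hourly to 6 hr after oral 2DG on cycle 1 day 1, at 24 and 48 hr after cycle 1 day 1, and again on cycle 2 day 1. Plasma extracts were derivatized to 2-aminobenzoic acid derivatives, and 2DG was quantified by HPLC with fluorometric detection.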

prostate cancer cells = conditions: cited from earlier work
[4] = cycle 1, 30 mg/kg/day oral, n = 3, mean ± SD
[5] = cycle 1, 45 mg/kg/day oral, n = 4, mean ± SD
[6] = cycle 1, 60 mg/kg/day oral, n = 4, mean ± SD
[7] = cycle 2, 30 mg/kg/day oral, n = 3, mean ± SD
[8] = cycle 2, 45 mg/kg/day oral, n = 4, mean ± SD
[9] = cycle 2, 60 mg/kg/day oral, n = 4, mean ± SD

## O=CC[C@@H](O)[C@H](O)[C@H](O)CO [2DG, 2-deoxyglucose]
p62
  patients with a decrease in p62 level at 24 hr: Five of six
[1]; individual patients with CRPC
  cycles on study with radiographically stable disease: 8 cycles and 12 cycles and 21 cycles
[1]; seven patients with prostate cancer who completed study therapy
  declines in PSA: no declines
[2]; human, in vivo, 60 mg/kg, 3 weeks
  dose-limiting toxicity: grade 3 asymptomatic QTc prolongation
[2]; in vivo
  patients with grade 2 fatigue: three
[2]; in vivo, 45 mg/kg
  tolerability: well tolerated
[2]; in vivo, 60 mg/kg
  QT interval: prolonged
[2]; oral, days 1–14 of a 21-day cycle
  recommended phase II dose: 45 mg/kg
FDG uptake; FDG-PET, dose level 2 or 3
  patients with decreased FDG uptake by day 2 of therapy: Five of eight and five
FDG uptake; patient 5, lung, dose level 2, chest, baseline 6.3
  Day 2 SUV (ratio site/liver): 11.6
FDG uptake; patient 6, cervical, dose level 2, mediastinum, baseline 4.3
  Day 2 SUV (ratio site/liver): 2
FDG uptake; patient 7, prostate, dose level 3, L1 vertebral body, baseline 1.2
  Day 2 SUV (ratio site/liver): 1
FDG uptake; patient 8, prostate, dose level 3, ischium, baseline 2.8
  Day 2 SUV (ratio site/liver): 2.0
FDG uptake; patient 11, prostate, dose level 2, ilium, baseline 3.8
  Day 2 SUV (ratio site/liver): 3
[3]; [4]
  AUC: 821.2±236.2 μmol/Lhr
  Clearance: 232.0 ± 63.8 mL/h
  Cmax: 277 ± 18.6 µM
[3]; [5]
  AUC: 1107.7±213.3 μmol/Lhr
  Clearance: 243.3 ± 49.4 mL/h
  Cmax: 449 ± 168 µM
[3]; [6]
  AUC: 2086.2±743.2 μmol/Lhr
  Clearance: 185.0 ± 52.6 mL/h
[3]; [7]
  AUC: 751.3 ± 181.7 μmol/Lhr
  Clearance: 246.3 ± 56.6 mL/h
[3]; [8]
  AUC: 1087.1 ± 441.8 μmol/Lhr
  Clearance: 270.4 ± 126.4 mL/h
[3]; [9]
  AUC: 1226.9 ± 571.2 μmol/Lhr
  Clearance: 314.9 ± 108.7 mL/h
[3]; dose levels 30, 45 and 60 mg/kg
  dose dependence of pharmacokinetics: linear pharmacokinetics; also recorded: linear with dose level
[3]; human, plasma, po, 30 mg/kg, Cmax, dose level 30 mg/kg oral
  Cmax: 45 µg/mL
[3]; human, plasma, po, 45 mg/kg, Cmax, dose level 45 mg/kg oral
  Cmax: 73.7 µg/mL
[3]; human, plasma, po, 60 mg/kg, Cmax, dose level 60 mg/kg oral
  Cmax: 122 µg/mL
[3]; single agent, highest concentrations reached in this study
  blood concentrations reached: 700 µM
Prostate cancer cells; autophagy a mechanism of resistance
  effect in prostate cancer cell lines: cytotoxic effect
Prostate cancer cells; preclinical studies
  effect on prostate cancer cells: cytotoxic
